Experimental data: ChEMBL document CHEMBL2346664, “Synthesis, characterization and in vitro anticancer evaluation of novel 1,2,4-triazolin-3-one derivatives” (2013)

What was measured:
Format in all cases: functional
A549 = assay: Growth inhibition of human A549 cells after 48 hrs by sulforhodamine B assay; settings: A549, 48 h
In short: (§1)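 NCI 60-cell-line five-dose screen at 0.01, 0.1, 1, 10 and 100 µM final. Cells were plated at 5,000–40,000/well and grown 24 h at 37 °C, 5% CO2, then exposed to drug continuously for 48 h. Adherent cells were fixed with cold TCA (10% final) and stained with SRB; absorbance read at 515 nm. GI50 is the concentration where [(Ti-Tz)/(C-Tz)]×100 = 50, with Tz plates fixed at drug addition.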

NCI-H460 = assay: Growth inhibition of human NCI-H460 cells assessed as cell growth at 10 '-8 M after 48 hrs by sulforhodamine B assay; settings: NCI-H460, 48 h, read-out: Activity
HOP-92 = assay: Growth inhibition of human HOP92 cells assessed as cell growth at 10 '-4 M after 48 hrs by sulforhodamine B assay; settings: HOP-92, 48 h, read-out: Activity
SNB-19 = assay: Growth inhibition of human SNB19 cells after 48 hrs by sulforhodamine B assay; settings: SNB-19, 48 h
OVCAR-8 [1] = assay: Growth inhibition of human OVCAR8 cells assessed as cell growth at 10 '-5 M after 48 hrs by sulforhodamine B assay; settings: OVCAR-8, 48 h, read-out: Activity
T47D = assay: Growth inhibition of human T47D cells assessed as cell growth at 10 '-4 M after 48 hrs by sulforhodamine B assay; settings: read-out: Activity
SK-OV-3 = assay: Growth inhibition of human SKOV3 cells assessed as cell growth at 10 '-4 M after 48 hrs by sulforhodamine B assay; settings: SK-OV-3, 48 h, read-out: Activity
[2] = Growth inhibition of human HCC2998 cells after 48 hrs by sulforhodamine B assay; settings: HCC 2998, 48 h
In short: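 NCI 60-cell-line five-dose screen. Cells were plated at 5,000–40,000/well by doubling time and grown 24 h at 37 °C, 5% CO2. Time-zero plates were TCA-fixed. Drug from DMSO stock was tested at 0.01, 0.1, 1, 10 and 100 µM final for 48 h continuous exposure. Read-out was SRB at 515 nm. GI50 is the concentration giving 50% reduction in net protein increase versus untreated control.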

[3] = Growth inhibition of human HCC2998 cells assessed as cell growth at 10 '-7 M after 48 hrs by sulforhodamine B assay; settings: HCC 2998, 48 h, read-out: Activity
MDA-MB-231 = assay: Growth inhibition of human MDA-MB-231 cells assessed as cell growth at 10 '-8 M after 48 hrs by sulforhodamine B assay; settings: MDA-MB-231, 48 h, read-out: Activity
MDA-MB-435 = assay: Growth inhibition of human MDA-MB-435 cells assessed as cell growth at 10 '-8 M after 48 hrs by sulforhodamine B assay; settings: MDA-MB-435, 48 h, read-out: Activity
MOLT-4 = assay: Growth inhibition of human MOLT4 cells assessed as cell growth at 10 '-8 M after 48 hrs by sulforhodamine B assay; settings: MOLT-4, 48 h, read-out: Activity
[4] = Growth inhibition of human NCI-ADR-RES cells assessed as cell growth at 10 '-7 M after 48 hrs by sulforhodamine B assay; settings: read-out: Activity
UACC-62 = assay: Growth inhibition of human UACC62 cells assessed as growth inhibition at 10 uM after 48 hrs by sulforhodamine B assay; settings: UACC-62, 48 h, read-out: GI
CAKI-1 = assay: Growth inhibition of human CAKI-1 cells after 48 hrs by sulforhodamine B assay; settings: CAKI-1, 48 h; in short: as §1
HOP-62 = assay: Growth inhibition of human HOP62 cells assessed as cell growth at 10 '-8 M after 48 hrs by sulforhodamine B assay; settings: HOP-62, 48 h, read-out: Activity
HL-60(TB) = assay: Growth inhibition of human HL-60(TB) cells after 48 hrs by sulforhodamine B assay; settings: HL-60, 48 h
In short: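 NCI 60-cell-line five-dose screen over 0.01, 0.1, 1, 10 and 100 µM, with 48 h continuous exposure at 37 °C and 5% CO2 after 24 h pre-incubation (5,000–40,000 cells/well). Cells were TCA-fixed (10% final for adherent, 16% for suspension), stained with SRB and read at 515 nm. GI50 was solved from [(Ti−Tz)/(C−Tz)]×100 = 50 against time-zero plates.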

SNB-75 = assay: Growth inhibition of human SNB75 cells after 48 hrs by sulforhodamine B assay; settings: SNB-75, 48 h, read-out: LD50 (the source's name)
OVCAR-8 [5] = assay: Growth inhibition of human OVCAR8 cells assessed as cell growth at 10 '-8 M after 48 hrs by sulforhodamine B assay; settings: OVCAR-8, 48 h, read-out: Activity
COLO 205 = assay: Growth inhibition of human COLO205 cells assessed as growth inhibition at 10 uM after 48 hrs by sulforhodamine B assay; settings: COLO 205, 48 h, read-out: GI
RXF 393 [6] = assay: Growth inhibition of human RXF393 cells assessed as cell growth at 10 '-8 M after 48 hrs by sulforhodamine B assay; settings: RXF 393, 48 h, read-out: Activity
DU-145 = assay: Growth inhibition of human DU145 cells assessed as cell growth at 10 '-8 M after 48 hrs by sulforhodamine B assay; settings: DU-145, 48 h, read-out: Activity
U-251 = assay: Growth inhibition of human U251 cells assessed as growth inhibition at 10 uM after 48 hrs by sulforhodamine B assay; settings: U-251, 48 h, read-out: GI
RXF 393 [7] = assay: Growth inhibition of human RXF393 cells assessed as cell growth at 10 '-4 M after 48 hrs by sulforhodamine B assay; settings: RXF 393, 48 h, read-out: Activity
SK-MEL-28 = assay: Growth inhibition of human SK-MEL-28 cells assessed as cell growth at 10 '-7 M after 48 hrs by sulforhodamine B assay; settings: SK-MEL-28, 48 h, read-out: Activity
Malme-3M = assay: Growth inhibition of human MALME-3M cells assessed as cell growth at 10 '-4 M after 48 hrs by sulforhodamine B assay; settings: read-out: Activity
[8] = Growth inhibition of human EKVX cells assessed as cell growth at 10 '-7 M after 48 hrs by sulforhodamine B assay; settings: read-out: Activity
SK-MEL-2 = assay: Growth inhibition of human SK-MEL-2 cells assessed as cell growth at 10 '-7 M after 48 hrs by sulforhodamine B assay; settings: SK-MEL-2, 48 h, read-out: Activity
[9] = read-out: LD50 (the source's name)

Structure (SMILES): Cc1cc(=O)oc2cc(OCCn3c(C)nn(-c4ccc(Cl)cc4)c3=O)ccc12
- GI50 (A549): 6070 nM
- TGI (A549): > 1000 nM
- CC50 (A549; [9]): > 1000 nM
- growth at 0.01 µM (NCI-H460): 104%
- growth at 100 µM (HOP-92): 32%
- GI50 (SNB-19): 5370 nM
- TGI (SNB-19): > 1000 nM
- CC50 (SNB-19; [9]): > 1000 nM
- growth at 10 µM (OVCAR-8 [1]): 31%
- growth at 100 µM (T47D): 36%
- growth at 100 µM (SK-OV-3): -7%
- GI50 [2]: 3590 nM
- TGI [2]: > 1000 nM
- CC50 [2, 9]: > 1000 nM
- growth at 0.1 µM [3]: 91%
- growth at 0.01 µM (MDA-MB-231): 96%
- growth at 0.01 µM (MDA-MB-435): 99%
- growth at 0.01 µM (MOLT-4): 104%
- growth at 0.1 µM [4]: 96%
- inhibition of growth at 10 µM (UACC-62): 56.7%
- GI50 (CAKI-1): 1000 nM
- TGI (CAKI-1): > 1000 nM
- CC50 (CAKI-1; [9]): > 1000 nM
- growth at 0.01 µM (HOP-62): 101%
- GI50 (HL-60(TB)): 2800 nM
- CC50 (SNB-75): > 1000 nM
- growth at 0.01 µM (OVCAR-8 [5]): 95%
- inhibition of growth at 10 µM (COLO 205): 89.4%
- growth at 0.01 µM (RXF 393 [6]): 95%
- growth at 0.01 µM (DU-145): 111%
- inhibition of growth at 10 µM (U-251): 68.6%
- growth at 100 µM (RXF 393 [7]): -21%
- growth at 0.1 µM (SK-MEL-28): 87%
- growth at 100 µM (Malme-3M): 41%
- growth at 0.1 µM [8]: 90%
- growth at 0.1 µM (SK-MEL-2): 107%
